# Bioassay records (PubChem)
# STAT3 act – IL-6 driven STAT3 reporter potentiators, primary screen, U3A cells, luciferase, luminescence, MLSCN library. IL-6 STAT3-luciferase reporter; 100% = signal with IL-6 EC80 alone. activation (% of control), % at 5.6 µM. 0.91% of 190,000 active;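 active means activation above the screen-wide mean of compound activation plus 3 SD, cut at about 130% in these data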;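 further: 0% = background luminescence of wells with medium and substrate only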
#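 Assay system – human STAT1-deficient U3A cells with stable STAT3-luciferase reporter · Also added – IL-6 (33 ng/mL) · Schedule – compound 1 h, then IL-6 6 h at 37 °C · Technique – reporter luminescence signal · Evaluation – % activation versus median of IL-6-stimulated wells · Benchmarks – IL-6-only wells as 100% reference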
# TRAIL sens C8 – viability loss with TRAIL in NB7+C8 cells, primary screen, TRAIL sensitizer project, cell-based, ATPlite luminescence. inhibition (viability loss, TRAIL sensitization), % at 10 µM. 1% of 360,000 active;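 active means compounds causing at least 50% loss of cell viability in the single-dose screen, relative to plate controls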
# HSP90 inh – HSP90 inhibitors, primary screen, cell lysate, luminescence; Heat shock protein HSP 90 (rabbit reticulocyte lysate; luciferase refolding); Rabbit reticulocyte lysate, luciferase refolding luminescence, 3 h; inhibition, % at 5.6 µM; 0.91% of 290,000 active;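 active means inhibition above the screen-wide mean plus 3 SD, computed separately per campaign, cut at about 16% in these data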;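 further: 0% = DMSO wells and 100% = 60 µM geldanamycin wells; inhibitors lower the luminescence because luciferase stays unfolded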
# STAT1 blocker – STAT1 signaling inhibitors, primary screen, cell-based, HTS, luciferase reporter | 0.35% of 200,000 active | AID 920, 2007 | NIH 3T3 STAT1-luciferase reporter, IFN-gamma, luminescence | inhibition, % at 5.5 µM;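 active means inhibition above a set limit, the mean inhibition across all tested compounds plus 3 SD, cut at about 34% in these data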;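 further: 0% = IFN-gamma with DMSO and 100% = IFN-gamma with 300 µM nifuroxazide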
# PPC-1+TRAIL kill – compounds killing PPC-1 cancer cells with TRAIL present, primary screen, TRAIL potentiator project, ATPLite luminescence, uHTS; cell killing (% activity), % at 4 µM or 5 µM; 0.41% of 220,000 active; PPC-1 cells + TRAIL, ATPLite viability luminescence;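 active means cell killing above 50% in the first pass at 4 µM, then a duplicate retest at 5 µM averaging 50% or more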;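 further: plate controls were cells with TRAIL plus DMSO for no effect and medium-only wells lacking cells for full effect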
# STAT3 blocker – IL-6 driven STAT3 reporter inhibitors, primary screen, U3A cells, luciferase, luminescence, MLSCN library; IL-6 STAT3-luciferase reporter; host cell line lacks STAT1; inhibition, % at 5.5 µM; 0.89% of 190,000 active; AID 862, 2007;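 active means inhibition above the mean inhibition across all screened compounds plus 3 SD, cut at about 44% in these data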;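 further: 0% = DMSO only wells and 100% = 100 µM nifuroxazide control wells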
# Starred values were filed as active, the others as inactive; nt = not tested or not shown; ! = repeats disagree. Most compounds without a hit are left out; they make up all but 2.3% or so of the library.
SMILES,STAT3 act,TRAIL sens C8,HSP90 inh,STAT1 blocker,PPC-1+TRAIL kill,STAT3 blocker
O=C(Cn1ncc(Cl)c(Cl)c1=O)NCC1CCCCC1,92.1,94.5*,0.1,10.8,1.1,9.5
CCOC(=O)c1c(NC(=O)CC2SC(N)=NC2=O)sc2c1CCC(C)C2 (stereo not given),96.5,-8.3,59.3*,-13.8,1.4,4.5
Cc1ccnc(NC(c2ccccn2)c2c(C)[nH]c3ccccc23)c1 (stereo not given),91.1,-0.5,-0.4,1.9,-16.3,14.6
C=CCNc1nc(NCc2ccc(NC(C)=O)cc2)c2sc(-c3ccccc3)cc2n1,nt,63.9*,nt,nt,nt,nt
Cc1cccc(NS(=O)(=O)c2ccc3c(c2)Cc2cc(S(=O)(=O)Nc4cccc(C)c4C)ccc2-3)c1C,105.3,59.5*,3.1,9.4,8.1,-7.7
Clc1ccccc1Cc1noc(CN2CCSCC2)n1,104.5,-0.4,3.0,-15.5,nt,-2.9
CC(C)Cc1nc2oc3c(Cl)ncnc3c2c2c1CCCC2,nt,67.3*,1.1,nt,3.0,nt
Nc1nc2c3ccccc3nc(Cc3ccccc3)n2n1,106.9,7.3,4.0,12.2,-4.3,-4.9
O=C(Nc1nc2ccccc2s1)c1ccc(Cl)s1,89.4,39.5,-2.4,-61.4,35.3,21.0
OC(c1ccccc1)(c1ccccc1)C1CCN(CCCOc2ccc3c(c2)CCCC3)CC1,nt,65.7*,nt,nt,nt,nt
COc1ccc(N2CCN(c3ncnc4c3[nH]c3ccccc34)CC2)cc1,35.5,37.5,-6.3,40.6*,25.3,77.2*
OCC1OC(n2ccc3c2ncn2ncnc32)C(O)C1O (stereo not given),nt,81.8*,nt,nt,nt,nt
Cc1ccc2nc(NC(=O)c3ccc(-c4nc5ccccc5s4)s3)sc2c1,83.7,66.9*,-2.9,-3.9,10.9,18.8
CN(C)c1cccc2c(C=C(C#N)C#N)ccc(N(C)C)c12,107.1,3.4,-3.2,-3.2,28.2,-5.6
C[C@H](CO)N1C[C@H](C)[C@@H](CN(C)S(=O)(=O)c2cccc(F)c2)OCc2cnnn2CCCC1=O,nt,20.4,nt,nt,nt,nt
Cc1cc(C)c2oc(C(=O)N(Cc3ccccc3)c3ccccn3)cc(=O)c2c1,nt,6.4,6.2,nt,-7.3,nt
CCCCC(=O)c1c(O)c2ccccc2oc1=O,102.8,-8.6,-0.7,2.3,19.5,0.0
C/C=C(\C)C(=O)OC1[C@H](OC(C)=O)C2(CO)C(CC1(C)C)C1=CCC3C4(C)CCC(O[C@@H]5O[C@H](C(=O)O)[C@@H](O[C@@H]6O[C@H](CO)[C@@H](O)[C@H](O)[C@H]6O)[C@H](O)[C@H]5O[C@H]5O[C@H](CO)[C@@H](O)[C@H](O)[C@H]5O)[C@](C)(CO)C4CCC3(C)[C@]1(C)C[C@H]2O (stereo not given in full),nt,89.0*,nt,nt,nt,nt
Cc1cc(C(=O)N/N=C/c2cccnc2)n[nH]1,nt,5.8,1.5,nt,4.6,nt
O=C(CSc1ncc(C(F)(F)F)cc1Cl)NCC1CCCO1 (stereo not given),nt,2.6,3.2,nt,18.2,nt
COCCCNC(=O)C(=O)NCCCOC(C)C,102.8,-16.6,-3.1,-6.2,2.8,6.2
Clc1nc(N2CCOCC2)ncc1Br,nt,28.4,5.3,nt,9.4,nt
CC(C)(C)N(Cc1cc2ccccc2[nH]c1=O)C(=O)C1CCCCC1,106.8,17.3,0.5,2.2,4.6,-3.9
COc1ccc(Nc2nc(-c3ccccc3)nc3ccccc23)cc1S(=O)(=O)N1CCOCC1,nt,48.0*,0.2,nt,22.8,nt
Cc1nn(CCC(=O)NNC(=S)Nc2ccc(F)cc2)c(C)c1Br,104.2,-4.1,-5.1,2.9,5.7,-4.1
SMILES,STAT3 act,TRAIL sens C8,HSP90 inh,STAT1 blocker,PPC-1+TRAIL kill,STAT3 blocker
Cc1ccc(NC(=O)Cn2ncc(Cl)c(Cl)c2=O)cc1S(=O)(=O)N1CCCCC1,nt,79.0*,nt,nt,nt,nt
CC(=O)N[C@@H](Cc1c[nH]c2ccccc12)C(=O)OCC(=O)NCc1ccc2c(c1)OCO2,103.8,-8.3,3.5,4.6,19.1,0.4
COc1ccc(C(C)C)cc1S(=O)(=O)n1cnc(C)c1,102.8,6.4,2.6,-3.3,17.2,3.7
Nc1nc(-c2ccccc2)[nH]c(=O)c1N=O,nt,-36.5,3.2,nt,13.5,nt
O=C1Nc2ccc(C(=O)O)c(O)c2C1=O,nt,-18.8,nt,nt,nt,nt
Cc1cccc(NC2=C/C(=N/S(=O)(=O)c3cccs3)c3ccccc3C2=O)c1,115.5,95.4*,4.0,3.0,51.2*,-7.9
COc1ccccc1C(=O)NNC(=O)C(=O)Nc1ccc(C)cc1,nt,4.7,0.8,nt,nt,nt
COc1ccc(CN(CCN(C)C)c2ccccn2)cc1,97.8,0.7,1.2,-2.4,-7.5,4.8
CC(=O)Nc1sc(C)c(C)c1C(=O)OCC(=O)N(CC(C)C)c1c(N)n(Cc2ccccc2)c(=O)[nH]c1=O,nt,94.7*,nt,nt,nt,nt
CCOC(=O)c1c(C)nc2c(c1-c1cc(OC)ccc1OC)C(=O)c1ccccc1-2,107.1,67.8*,-1.5,0.0,-4.5,-1.0
O=C(COc1ccc(S(=O)(=O)N2CCOCC2)cc1)NC1CC1,nt,5.2,-0.5,nt,nt,nt
Brc1ccccc1-c1nnc(SCc2nc3ccccc3s2)o1,142.9*,13.2,-0.6,-40.1,18.1,-49.9
Cc1ccc(NC(=O)c2cc3ccccc3oc2=O)cc1S(=O)(=O)N(C)C,20.2,55.6*,38.4*,57.7*,27.6,99.7*
Cn1c(=O)c(/C=C/c2ccccc2)nc2ccccc21,145.8*,30.0,0.7,-37.6,6.1,-52.2
CN(C)S(=O)(=O)c1ccc(C(=O)Nc2nnc(SCC(=O)NCC3CCCO3)s2)cc1 (stereo not given),nt,55.3*,-3.3,nt,nt,nt
COc1ccc(Cn2c(SCc3ccccc3C)nc3cc(OC)c(OC)cc3c2=N)cc1,100.5,86.1*,7.5,-1.8,8.0,5.4
O=c1c2ccccc2nc2sc(Nc3ccc(F)cc3)nn12,nt,23.3,nt,nt,nt,nt
CCCc1cc2c(=O)c(-c3ccc4c(c3)OCCO4)coc2cc1OC(=O)c1ccco1,99.3,55.7*,2.5,1.5,35.0,4.7
O=C1N(c2ccccc2)CCN1c1ccccc1,nt,64.5*,5.4,nt,nt,nt
O=C1c2ccccc2C(=O)C1(CO)c1ccccc1,103.7,3.5,-1.6,-22.1,7.4,-3.3
CC(NC(=O)c1ccc(Cl)c(Cl)c1)c1ccc(-c2ccccc2)cc1 (stereo not given),nt,-3.9,0.5,nt,16.4,nt
CCC(=O)N(C1=C(NC(C)C)C(=O)c2ccccc2C1=O)C(C)C,101.9,12.9,-2.1,-4.2,10.7,3.0
Cc1cccc(-c2noc(-c3ccc4c(c3)OCO4)n2)c1,43.1,60.7*,0.8,16.0,33.9,69.0*
